Data as given in ChEMBL document CHEMBL1128220, “Syntheses and antimalarial activities of N-substituted 11-azaartemisinins” (J Med Chem, 1995).

What was measured:
Mus musculus [1] = test: In vivo study of compound in mice was determined by no. of dead mice after 19 days post infection at the dose of 8 mg/kg/day; assay type: ADME, organism-based; settings: 456 h
How it was run: (§1)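 Mice infected with Plasmodium berghei were dosed in mg/kg/day, from 0 for untreated controls up to 256. Deaths were logged by the day postinfection on which they occurred. Surviving mice were counted 60 days after infection. Treated groups held 5 or 7 mice.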

Mus musculus [2] = test: In vivo study of compound in mice was determined by no. of dead mice after 26 days post infection at the dose of 8 mg/kg/day; assay type: ADME, organism-based; settings: 624 h; how it was run: as §1
Mus musculus [3] = test: Number of mice alive 60 days after infection at the dose of 128 mg/kg/day among the 5 mice tested; assay type: functional; how it was run: as §1
Mus musculus [4] = test: In vivo study of compound in mice was determined by no. of dead mice after 16 days post infection at the dose of 8 mg/kg/day; assay type: ADME, organism-based; settings: 384 h; how it was run: as §1
Plasmodium falciparum = test: In vitro antimalarial activity for chloroquine-resistant Plasmodium falciparum FCR3 relative to artemisinin; assay type: functional
Mus musculus [5] = test: In vivo study of Plasmodium berghei in mice (Mus musculus) was determined by number of dead mice (Mus musculus) after 20 days post infection at the dose of 8 mg/kg/day; assay type: ADME, organism-based; settings: 480 h; how it was run: as §1
Mus musculus [6] = test: Number of mice alive 60 days after infection at the dose of 32 mg/kg/day among the 5 mice tested; assay type: functional; how it was run: as §1
Mus musculus [7] = test: In vivo study of compound in mice was determined by no. of dead mice after 15 days post infection at the dose of 8 mg/kg/day; assay type: ADME, organism-based; settings: 360 h; how it was run: as §1
Mus musculus [8] = test: Number of mice alive 60 days after infection at the dose of 8 mg/kg/day among the 5 mice tested; assay type: functional; how it was run: as §1
Mus musculus [9] = test: In vivo study of compound in mice was determined by no. of dead mice after 18 days post infection at the dose of 16 mg/kg/day; assay type: ADME, organism-based; settings: 432 h; how it was run: as §1
Mus musculus [10] = test: In vivo study of compound in mice was determined by no. of dead mice after 11 days post infection at the dose of 4 mg/kg/day; assay type: ADME, organism-based; settings: 264 h; how it was run: as §1
Mus musculus [11] = test: Number of mice alive 60 days after infection at the dose of 4 mg/kg/day among the 7 mice tested; assay type: functional; how it was run: as §1
Mus musculus [12] = test: Number of mice alive 60 days after infection at the dose of 64 mg/kg/day among the 7 mice tested; assay type: functional; how it was run: as §1
Mus musculus [13] = test: In vivo study of compound in mice was determined by no. of dead mice after 12 days post infection at the dose of 4 mg/kg/day; assay type: ADME, organism-based; settings: 288 h; how it was run: as §1
Mus musculus [14] = test: Number of mice alive 60 days after infection at the dose of 16 mg/kg/day among the 7 mice tested; assay type: functional; how it was run: as §1
Mus musculus [15] = test: In vivo study of compound in mice was determined by no. of dead mice after 9 days post infection at the dose of 4 mg/kg/day; assay type: ADME, organism-based; settings: 216 h; how it was run: as §1
Mus musculus [16] = test: Number of mice alive 60 days after infection at the dose of 256 mg/kg/day among the 7 mice tested; assay type: functional; how it was run: as §1
Mus musculus [17] = test: In vivo study of compound in mice was determined by no. of dead mice after 8 days post infection at the dose of 4 mg/kg/day; assay type: ADME, organism-based; settings: 192 h; how it was run: as §1
Mus musculus [18] = test: In vivo study of compound in mice was determined by no. of dead mice after 16 days post infection at the dose of 4 mg/kg/day; assay type: ADME, organism-based; settings: 384 h; how it was run: as §1
Mus musculus [19] = test: In vivo study of compound in mice was determined by no. of dead mice after 18 days post infection at the dose of 4 mg/kg/day; assay type: ADME, organism-based; settings: 432 h; how it was run: as §1
Mus musculus [20] = test: In vivo study of control in mice was determined by no. of dead mice after 9 days post infection at the dose of 0 mg/kg/day; assay type: ADME, organism-based; settings: 216 h; how it was run: as §1
Mus musculus [21] = test: In vivo study of Plasmodium berghei in mice (Mus musculus) was determined by number of dead mice (Mus musculus) after 12 days post infection at the dose of 32 mg/kg/day; assay type: ADME, organism-based; settings: 288 h; how it was run: as §1
Mus musculus [22] = test: Number of mice alive 60 days after infection at the dose of 128 mg/kg/day among the 7 mice tested; assay type: functional; how it was run: as §1
Mus musculus [23] = test: In vivo study of Plasmodium berghei in mice (Mus musculus) was determined by number of dead mice (Mus musculus) after 20 days post infection at the dose of 32 mg/kg/day; assay type: ADME, organism-based; settings: 480 h; how it was run: as §1
Mus musculus [24] = test: Number of mice alive 60 days after infection at the dose of 8 mg/kg/day among the 7 mice tested; assay type: functional; how it was run: as §1
Mus musculus [25] = test: In vivo study of control in mice was determined by no. of dead mice after 8 days post infection at the dose of 0 mg/kg/day; assay type: ADME, organism-based; settings: 192 h; how it was run: as §1
Mus musculus [26] = test: In vivo study of Plasmodium berghei in mice (Mus musculus) was determined by number of dead mice (Mus musculus) after 14 days post infection at the dose of 8 mg/kg/day; assay type: ADME, organism-based; settings: 336 h; how it was run: as §1
Mus musculus [27] = test: In vivo study of Plasmodium berghei in mice (Mus musculus) was determined by number of dead mice (Mus musculus) after 16 days post infection at the dose of 8 mg/kg/day; assay type: ADME, organism-based; settings: 384 h; how it was run: as §1
Mus musculus [28] = test: In vivo study of Plasmodium berghei in mice (Mus musculus) was determined by number of dead mice (Mus musculus) after 18 days post infection at the dose of 32 mg/kg/day; assay type: ADME, organism-based; settings: 432 h; how it was run: as §1
Mus musculus [29] = test: In vivo study of control in mice was determined by no. of dead mice after 7 days post infection at the dose of 0 mg/kg/day; assay type: ADME, organism-based; settings: 168 h; how it was run: as §1
Mus musculus [30] = test: Number of mice alive 60 days after infection at the dose of 32 mg/kg/day among the 7 mice tested; assay type: functional; how it was run: as §1
Mus musculus [31] = test: In vivo study of control in mice was determined by no. of dead mice after 10 days post infection at the dose of 0 mg/kg/day; assay type: ADME, organism-based; settings: 240 h; how it was run: as §1
Mus musculus [32] = test: Number of mice alive 60 days after infection at the dose of 0 mg/kg/day among the 7 mice tested; assay type: functional; how it was run: as §1
Mus musculus [33] = test: In vivo study of Plasmodium berghei in mice (Mus musculus) was determined by number of dead mice (Mus musculus) after 17 days post infection at the dose of 128 mg/kg/day; assay type: ADME, organism-based; settings: 408 h; how it was run: as §1
Mus musculus [34] = test: In vivo study of Plasmodium berghei in mice (Mus musculus) was determined by number of dead mice (Mus musculus) after 27 days post infection at the dose of 32 mg/kg/day; assay type: ADME, organism-based; settings: 648 h; how it was run: as §1
Mus musculus [35] = test: In vivo study of Plasmodium berghei in mice (Mus musculus) was determined by number of dead mice (Mus musculus) after 13 days post infection at the dose of 8 mg/kg/day; assay type: ADME, organism-based; settings: 312 h; how it was run: as §1
Mus musculus [36] = test: In vivo study of Plasmodium berghei in mice (Mus musculus) was determined by number of dead mice (Mus musculus) after 19 days post infection at the dose of 32 mg/kg/day; assay type: ADME, organism-based; settings: 456 h; how it was run: as §1

C[C@@H]1CCC2[C@@H](C)C(=O)N(CC=O)[C@@H]3O[C@@]4(C)CC[C@@H]1[C@@]23OO4 (some centres not stated)
No. of dead mice (Mus musculus [1]): 1 | No. of dead mice (Mus musculus [2]): 1 | No. of mice alive (Mus musculus [3]): 5 | No. of dead mice (Mus musculus [4]): 1 | Relative activity (Plasmodium falciparum): 26 | No. of dead mice (Mus musculus [5]): 1 | No. of mice alive (Mus musculus [6]): 5 | No. of dead mice (Mus musculus [7]): 1 | No. of mice alive (Mus musculus [8]): 0

CCOC1O[C@@H]2O[C@@]3(C)CC[C@H]4[C@H](C)CCC([C@H]1C)[C@@]24OO3 (some centres not stated)
No. of dead mice (Mus musculus [9]): 1 | No. of dead mice (Mus musculus [10]): 1 | No. of mice alive (Mus musculus [11]): 0 | No. of mice alive (Mus musculus [12]): 7 | No. of dead mice (Mus musculus [13]): 1 | No. of mice alive (Mus musculus [14]): 6 | No. of dead mice (Mus musculus [15]): 1 | No. of mice alive (Mus musculus [16]): 7 | No. of dead mice (Mus musculus [17]): 1 | No. of dead mice (Mus musculus [18]): 1 | No. of dead mice (Mus musculus [19]): 2

C[C@@H]1CCC2[C@@H](C)C(=O)N(C)[C@@H]3O[C@@]4(C)CC[C@@H]1[C@@]23OO4 (some centres not stated)
Relative activity (Plasmodium falciparum): 2.6

C=CCN1C(=O)[C@H](C)C2CC[C@@H](C)[C@@H]3CC[C@@]4(C)OO[C@@]23[C@H]1O4 (some centres not stated)
Relative activity (Plasmodium falciparum): 0.8

C[C@@H]1CCC2[C@@H](C)C(=O)N(Cc3ccco3)[C@@H]3O[C@@]4(C)CC[C@@H]1[C@@]23OO4 (some centres not stated)
Relative activity (Plasmodium falciparum): 1

C[C@@H]1CCC2[C@@H](C)C(=O)N[C@@H]3O[C@@]4(C)CC[C@@H]1[C@@]23OO4 (some centres not stated)
Relative activity (Plasmodium falciparum): 1

C[C@@H]1CCC2[C@@H](C)C(=O)N(Cc3ccccn3)[C@@H]3O[C@@]4(C)CC[C@@H]1[C@@]23OO4 (some centres not stated)
Relative activity (Plasmodium falciparum): 22

CO[C@@]1(C)CC[C@@H]2C3C(CC[C@H]2C)[C@@H](C)C(=O)N(CC(C)(C)C)[C@@H]3O1 (some centres not stated)
Relative activity (Plasmodium falciparum): 0.001

C[C@@H]1CCC2[C@@H](C)C(=O)N(CC(C)(C)C)[C@@H]3O[C@@]4(C)CC[C@@H]1[C@@]23OO4 (some centres not stated)
Relative activity (Plasmodium falciparum): 9

CO[C@@]1(C)CC[C@@H]2C3C(CC[C@H]2C)[C@@H](C)C(=O)N[C@@H]3O1 (some centres not stated)
Relative activity (Plasmodium falciparum): 0.01

C[C@@H]1CCC2[C@@H](C)C(=O)N(Cc3cccs3)[C@@H]3O[C@@]4(C)CC[C@@H]1[C@@]23OO4 (some centres not stated)
Relative activity (Plasmodium falciparum): 1.1

CO[C@@]1(C)CC[C@@H]2C3C(CC[C@H]2C)[C@@H](C)C(=O)N(Cc2ccccn2)[C@@H]3O1 (some centres not stated)
Relative activity (Plasmodium falciparum): 0.008

C[C@@H]1CC[C@H]2[C@@H](C)C(=O)O[C@@H]3O[C@@]4(C)CC[C@@H]1[C@]32OO4 [ARTEMISININ]
No. of dead mice (Mus musculus [20]): 1 | No. of dead mice (Mus musculus [21]): 1 | No. of mice alive (Mus musculus [22]): 6 | No. of dead mice (Mus musculus [23]): 1 | No. of mice alive (Mus musculus [24]): 0 | No. of dead mice (Mus musculus [25]): 2 | No. of dead mice (Mus musculus [26]): 2 | No. of dead mice (Mus musculus [27]): 2 | No. of dead mice (Mus musculus [28]): 1 | No. of dead mice (Mus musculus [29]): 3 | No. of mice alive (Mus musculus [30]): 2 | No. of dead mice (Mus musculus [31]): 1 | No. of mice alive (Mus musculus [32]): 0 | No. of dead mice (Mus musculus [33]): 1 | No. of dead mice (Mus musculus [34]): 1 | No. of dead mice (Mus musculus [35]): 1 | No. of dead mice (Mus musculus [36]): 1
